Our source for the IC and Ki values is ChEMBL document CHEMBL1129436, “Novel peptidyl alpha-keto amide inhibitors of calpains and other cysteine proteases” (J Med Chem, 1996).

The target of assay [1] is T1, Cathepsin B (Homo sapiens, UniProt P07858). The experiment in a line: Inhibition of human cathepsin B. A digest of the protocol:
(§1)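 Bovine or human cathepsin B, assayed in 20 mM sodium acetate, pH 5.2, with 0.5 mM dithiothreitol and 2% DMSO. The two enzyme sources were used interchangeably. Ki was taken from Dixon plots, with triplicate assays plotted as 1/v versus inhibitor concentration.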

Assay [2] concerns the target T2, Calpain-1 catalytic subunit (Homo sapiens, UniProt P07384).
T2 sequence (P07384 whole entry): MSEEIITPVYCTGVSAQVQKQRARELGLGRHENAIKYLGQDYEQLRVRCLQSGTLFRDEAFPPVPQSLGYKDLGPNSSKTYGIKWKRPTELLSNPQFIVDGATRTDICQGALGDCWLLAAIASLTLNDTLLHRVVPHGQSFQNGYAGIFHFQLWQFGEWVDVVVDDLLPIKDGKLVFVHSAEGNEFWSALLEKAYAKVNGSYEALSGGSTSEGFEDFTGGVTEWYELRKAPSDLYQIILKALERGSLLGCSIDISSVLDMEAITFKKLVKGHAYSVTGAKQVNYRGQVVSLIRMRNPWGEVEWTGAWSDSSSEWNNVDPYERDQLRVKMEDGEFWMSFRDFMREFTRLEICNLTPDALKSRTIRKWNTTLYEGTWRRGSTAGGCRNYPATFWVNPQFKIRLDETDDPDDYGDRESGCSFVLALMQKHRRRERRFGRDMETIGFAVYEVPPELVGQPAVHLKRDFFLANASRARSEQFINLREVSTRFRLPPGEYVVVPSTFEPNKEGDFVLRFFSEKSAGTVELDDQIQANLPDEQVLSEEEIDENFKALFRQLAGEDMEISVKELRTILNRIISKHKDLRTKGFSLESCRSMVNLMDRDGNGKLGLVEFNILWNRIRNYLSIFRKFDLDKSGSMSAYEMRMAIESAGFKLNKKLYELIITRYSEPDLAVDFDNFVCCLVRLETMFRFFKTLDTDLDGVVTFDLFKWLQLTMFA
The experiment in a line: Inhibition of the cysteine protease human Calpain 1. Put shortly: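 Calpain assay in 25 mM Tris, pH 8.0, with 10 mM CaCl₂ and 5% DMSO. […] hydrolysis was read as initial velocity (t = 30-60 s) after a 30 s delay, at room temperature. Five or more inhibitor concentrations (not above 2 × K_obs) were used at two fixed substrate levels. Ki came from Dixon plots (1/v vs I) averaged over triplicates.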

Assay [3] has as its target Cathepsin B (Bos taurus, UniProt P07688). The experiment in a line: Inhibition of bovine cathepsin B. Put shortly:
as §1

Assay [4] has as its target T1, Cathepsin B. The experiment in a line: Compound was evaluated for the inhibition of Cathepsin B. A digest of the protocol:
as §1

For assay [5], the target named is T1, Cathepsin B. The experiment in a line: Compound was evaluated for the inhibition of Cathepsin B; Gives nonlinear dixon plots. Put shortly:
as §1

The structures appear in SMILES notation.
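Wherever IC is given: measured as membrane permeability of platelets.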

Turning to `CCNC(=O)C(=O)C(Cc1ccccc1)NC(=O)C(CC(C)C)NC(=O)OCc1ccccc1` (stereo not given), in the assay listed under Rattus norvegicus, the IC was found to be 22 µM. Besides, the Ki (commonly the dissociation constant of the complex between target and ligand, obtained from inhibition or displacement) at Cathepsin B [1] came to 6000 nM.
As to `CCC(NC(=O)C(CC(C)C)NC(=O)C(c1ccccc1)c1ccccc1)C(=O)C(=O)NCC(O)c1ccccc1` (stereo not given), the IC in the assay listed under Rattus norvegicus stood at 180 µM. Moreover, the results for the Ki (in assay [2]; on Cathepsin B [3]) were 750 nM and 170 nM, respectively.
The compound `CCC(NC(=O)C(CC(C)C)NC(=O)OCc1ccccc1)C(=O)C(=O)NCCOCCO` (stereo not given) yielded an IC in the assay listed under Rattus norvegicus of 58 µM. On Cathepsin B [1], this compound came in with a Ki of 2000 nM.
`CCC(NC(=O)C(CC(C)C)NC(=O)OCc1ccccc1)C(=O)C(=O)NCCc1ccccn1` (stereo not given) registered an IC in the assay filed under Rattus norvegicus of 70 µM. The same compound came in with a Ki in assay [2] of 410 nM.
As to `CCC(NC(=O)C(CC(C)C)NC(=O)OCc1ccccc1)C(=O)C(=O)NCc1ccccc1` (stereo not given), the IC in the assay filed under Rattus norvegicus was 30 µM. Moreover, the inhibition constant (Ki) at Cathepsin B [1] is 2000 nM.
In the case of `CC(C)CC(NC(=O)C(c1ccccc1)c1ccccc1)C(=O)NC(Cc1ccccc1)C(=O)C(=O)NCc1ccccn1` (stereo not given), in the assay listed under Rattus norvegicus, the IC was greater than 300 µM. For the same compound, the Ki was found to be 2200 nM on Cathepsin B [1] and 1100 nM in assay [2].
In turn, `CC(C)CC(NC(=O)OCc1ccccc1)C(=O)NC(Cc1ccccc1)C(=O)C(=O)NCc1ccccc1` (stereo not given) returned an IC in the assay listed under Rattus norvegicus greater than 300 µM. Further, the Ki on Cathepsin B [4] was found to be 4600 nM.
`CCC(NC(=O)C(CC(C)C)NC(=O)OCc1ccccc1)C(=O)C(=O)NCCc1ccc(O)cc1` (stereo not given) displayed an IC in the assay listed under Rattus norvegicus of 23 µM. Besides, the inhibitory constant (Ki) result at Cathepsin B [5] is “Non linear Dixon plots”; in assay [2] it was 380 nM.
Turning to `CCCNC(=O)C(=O)C(CC)NC(=O)C(CC(C)C)NC(=O)OCc1ccccc1` (stereo not given), the IC in the assay filed under Rattus norvegicus came out at 70 µM.
As for `CCC(NC(=O)C(CC(C)C)NC(=O)OCc1ccccc1)C(=O)C(=O)NCc1ccncc1` (stereo not given), the IC in the assay listed under Rattus norvegicus worked out at 54 µM. Further, the Ki turned out to be 6400 nM on Cathepsin B [1] and 1100 nM in assay [2].
`CCC(NC(=O)C(CC(C)C)NC(=O)OCc1ccccc1)C(=O)C(=O)NCC1(C)CC(O)CC(C)(C)C1` (stereo not given) showed an IC in the assay filed under Rattus norvegicus of 103 µM. The inhibition constant Ki at Cathepsin B [1] turned out to be 890 nM; in assay [2] it was 420 nM.
With `CCNC(=O)C(=O)C(CC)NC(=O)C(CC(C)C)NC(=O)OCc1ccccc1` (stereo not given), in the assay filed under Rattus norvegicus, the IC came out at 100 µM. This compound also returned an inhibition constant Ki at Cathepsin B [1] of 2400 nM.
In turn, `CC(C)CC(NC(=O)OCc1ccccc1)C(=O)NC(Cc1ccccc1)C(=O)C(=O)NCC(O)c1ccccc1` (stereo not given) gave an IC in the assay filed under Rattus norvegicus of 44 µM. Further, the values for the Ki (on Cathepsin B [1]; in assay [2]) were 2100 nM and 1300 nM, respectively.
The matching figures for `CC(C)CC(NC(=O)OCc1ccccc1)C(=O)NC(Cc1ccccc1)C(=O)C(=O)NCCCN1CCOCC1` (stereo not given): 54 µM, 13000 nM and 120 nM.
On the same counts, the results for `CCC(NC(=O)C(CC(C)C)NC(=O)OCc1ccccc1)C(=O)C(=O)NCCO` (stereo not given) are 78 µM, 4500 nM and 800 nM.
The matching figures for `CCC(NC(=O)C(CC(C)C)NC(=O)OCc1ccccc1)C(=O)C(=O)NCCCN1CCOCC1` (stereo not given): 45 µM, 6900 nM and 140 nM.
In turn, `CCC(NC(=O)C(CC(C)C)NC(=O)OCc1ccccc1)C(=O)C(=O)NCCCCCO` (stereo not given) had an IC in the assay filed under Rattus norvegicus of 54 µM. At Cathepsin B [1], this compound had an inhibitory constant (Ki) of 280 nM.
Regarding `CC(C)CC(NC(=O)OCc1ccccc1)C(=O)NC(Cc1ccccc1)C(=O)C(=O)NCc1ccccn1` (stereo not given), the inhibition constant Ki was 800 nM on Cathepsin B [1] and 650 nM in assay [2].
`CCC(NC(=O)C(CC(C)C)NC(=O)OCc1ccccc1)C(=O)C(=O)NCC(O)c1ccccc1` (stereo not given) displayed an IC in the assay filed under Rattus norvegicus of 69 µM. Also, the inhibitory constant (Ki) at Cathepsin B [1] came to 370 nM; in assay [2], 1100 nM.
Regarding `CCC(NC(=O)C(CC(C)C)NC(=O)OCc1ccccc1)C(=O)C(=O)NCCc1cccc(OC)c1` (stereo not given), the inhibitory constant (Ki) on Cathepsin B [1] came out at 310 nM; in assay [2], 110 nM.
With `CCNC(=O)C(=O)C(CC)NC(=O)C(CC(C)C)NC(=O)Cc1cccc2ccccc12` (stereo not given), the inhibition constant (Ki) at Cathepsin B [1] came to 350 nM; in assay [2], 300 nM.
In the assay filed under Rattus norvegicus, `CCC(NC(=O)C(CC(C)C)NC(=O)OCc1ccccc1)C(=O)C(=O)NCc1ccccn1` (stereo not given) registered an IC of 110 µM. For the same compound, the figures for the Ki (on Cathepsin B [1]; in assay [2]) were 3000 nM and 640 nM, respectively.
In the assay listed under Rattus norvegicus, `CCC(NC(=O)C(CC(C)C)NC(=O)OCc1ccccc1)C(=O)C(=O)NCCN1CCOCC1` (stereo not given) registered an IC of 23 µM. In addition, the Ki was 2500 nM on Cathepsin B [1] and 1000 nM in assay [2].
Turning to `CCC(NC(=O)C(CC(C)C)NC(=O)OCc1ccccc1)C(=O)C(=O)NCCCn1ccnc1` (stereo not given), the Ki on Cathepsin B [1] turned out to be 9900 nM; in assay [2] it was 290 nM.
Regarding `CCC(NC(=O)C(CC(C)C)NC(=O)OCc1ccccc1)C(=O)C(=O)NCc1ccco1` (stereo not given), in the assay filed under Rattus norvegicus, the IC was 58 µM. Further, the Ki at Cathepsin B [1] was 6000 nM; in assay [2], 800 nM.
With `CCC(NC(=O)C(CC(C)C)NC(=O)OCc1ccccc1)C(=O)C(=O)NCCCc1ccccc1` (stereo not given), in the assay filed under Rattus norvegicus, the IC was 100 µM. In addition, the affinity on Cathepsin B [1], expressed as Ki, was 200 nM.
Regarding `CCC(NC(=O)C(CC(C)C)NC(=O)C(c1ccccc1)c1ccccc1)C(=O)C(=O)NCc1ccccn1` (stereo not given), the IC in the assay filed under Rattus norvegicus was found to be 88 µM.
Take `CCC(NC(=O)C(CC(C)C)NC(=O)OCc1ccccc1)C(=O)C(=O)NCC1CCCO1` (stereo not given): the IC in the assay listed under Rattus norvegicus came out at 22 µM. Further, the Ki at Cathepsin B [1] is 4500 nM; in assay [2], 330 nM.
In the case of `CCC(NC(=O)C(CC(C)C)NC(=O)OCc1ccccc1)C(=O)C(=O)NCCc1ccc(OC)cc1` (stereo not given), the inhibitory constant (Ki) worked out at 440 nM on Cathepsin B [1] and 120 nM in assay [2].
For `CCC(NC(=O)C(CC(C)C)NC(=O)OCc1ccccc1)C(=O)C(=O)NCc1cc(OC)cc(OC)c1` (stereo not given), the IC in the assay filed under Rattus norvegicus worked out at 30 µM. The values for the inhibition constant Ki (at Cathepsin B [1]; in assay [2]) were 1800 nM and 2300 nM, respectively.
On the same counts, the results for `CCCNC(=O)C(=O)C(Cc1ccccc1)NC(=O)C(CC(C)C)NC(=O)OCc1ccccc1` (stereo not given) are 31 µM, 3000 nM and 350 nM.
Regarding `CCC(NC(=O)C(CC(C)C)NC(=O)OCc1ccccc1)C(=O)C(=O)NCCc1ccccc1` (stereo not given), the IC in the assay listed under Rattus norvegicus is 50 µM. This compound also had a Ki on Cathepsin B [1] of 1300 nM.
In the assay filed under Rattus norvegicus, `CCC(NC(=O)C(CC(C)C)NC(=O)OCc1ccccc1)C(=O)C(=O)NCCc1c[nH]c2ccccc12` (stereo not given) gave an IC of 180 µM. Besides, the Ki in assay [2] came to 300 nM; on Cathepsin B [3], 31 nM.
On to `CCCC(NC(=O)C(CC(C)C)NC(=O)OCc1ccccc1)C(=O)C(=O)NCCCN1CCOCC1` (stereo not given), for which the IC in the assay filed under Rattus norvegicus came to 18 µM. Besides, the inhibition constant Ki on Cathepsin B [1] worked out at 4200 nM; in assay [2], 250 nM.
In the assay filed under Rattus norvegicus, `CC(C)CC(NC(=O)OCc1ccccc1)C(=O)NC(Cc1ccccc1)C(=O)C(=O)NCCc1ccccc1` (stereo not given) returned an IC of 100 µM. Further, the Ki at Cathepsin B [4] came to 9300 nM.
For `CCC(NC(=O)C(CC(C)C)NC(=O)OCc1ccccc1)C(=O)C(=O)NCCc1ccccc1OC` (stereo not given), the Ki was determined as 630 nM on Cathepsin B [1] and 130 nM in assay [2].
The compound `CCC(NC(=O)C(CC(C)C)NC(=O)OCc1ccccc1)C(=O)C(=O)NCc1cccnc1` (stereo not given) showed an IC in the assay listed under Rattus norvegicus greater than 300 µM. This compound also returned a Ki on Cathepsin B [1] of 1200 nM.
